According to ChEMBL document CHEMBL1137973, “Anthranilate 4H-oxazol-5-ones: novel small molecule antibacterial acyl carrier protein synthase (AcpS) inhibitors” (Bioorg Med Chem Lett, 2004):
pIC50: −log10 of the molar value. ≈ marks a conversion by molar mass, not a printed value.

Assays:
Streptococcus pneumoniae = experiment: Minimum inhibitory concentration required against Streptococcus pneumoniae; format: functional
In short: (§1)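 MICs against aerobic bacteria were determined by broth microdilution as recommended by NCCLS. Each compound was tested once against each strain. Standard error per run is 1 dilution.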

Bacillus subtilis = experiment: Minimum inhibitory concentration required against Bacillus subtilis was determined; format: functional; in short: as §1
[1] = Minimum inhibitory concentration required against […] faecalis ATCC strain was determined; format: functional; details: Enterococcus faecalis; in short: as §1
Enterococcus faecalis = experiment: Minimum inhibitory concentration required against Enterococcus faecalis VRE strain was determined; format: functional; in short: as §1
[2] = target: T1, Holo-[acyl-carrier-protein] synthase (Bacillus subtilis (strain 168), UniProt P96618); experiment: In vitro inhibitory activity against Holo-[acyl-carrier-protein] synthase was determined using Bacillus subtilis GST-Acp-HTRFassay
T1 sequence (P96618 whole entry): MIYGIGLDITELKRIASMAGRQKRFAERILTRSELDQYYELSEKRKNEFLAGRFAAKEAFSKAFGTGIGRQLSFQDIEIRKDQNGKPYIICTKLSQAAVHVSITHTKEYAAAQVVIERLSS
In short: (§2)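 B. subtilis AcpS at 15 ng/mL was incubated with biotin-CoA and GST-ACP as acceptor. Buffer was 50 mM Tris·HCl pH 8.0 with 7.5 mM MgCl2, 3.75 mM DTT, 0.0375% Tween-20 and BSA. The reaction ran 3 h at room temperature. It was stopped with EDTA/KF containing europium cryptate anti-GST antibody plus streptavidin–allophycocyanin, and read by HTRF. Standard error per run is 10%.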

[3] = target: T1, Holo-[acyl-carrier-protein] synthase; experiment: In vitro inhibitory activity against acyl carrier protein synthase (AcpS) in Bacillus subtilis GST-Acp-HTRFassay; in short: as §2

MIC (Streptococcus pneumoniae) [µM]	MIC (Bacillus subtilis) [µM]	MIC [1] [µM]	MIC (Enterococcus faecalis) [µM]	pIC50 [2]	pIC50 [3]	Compound
100 (≈ 39.4 µg/mL)	200 (≈ 78.9 µg/mL)	100 (≈ 39.4 µg/mL)	200 (≈ 78.9 µg/mL)	5.72		O=C(O)c1cc(F)ccc1/N=C/c1nc(-c2ccc(C(F)(F)F)cc2)oc1O
100 (≈ 49 µg/mL)	> 200	100 (≈ 49 µg/mL)	50 (≈ 24.5 µg/mL)	5.70		O=C(O)c1cc(Br)c(Cl)cc1/N=C/c1nc(-c2ccc(C(F)(F)F)cc2)oc1O
25 (≈ 10.7 µg/mL)	50 (≈ 21.3 µg/mL)	100 (≈ 42.7 µg/mL)	50 (≈ 21.3 µg/mL)	4.70		O=C(O)c1cc(Cl)ccc1/N=C/c1nc(-c2cccc(OC(F)(F)F)c2)oc1O
200 (≈ 72.1 µg/mL)	> 200	100 (≈ 36.1 µg/mL)	100 (≈ 36.1 µg/mL)	5.68		O=C(O)c1cc(F)ccc1/N=C/c1nc(-c2ccc(Cl)cc2)oc1O
12.5 (≈ 5.86 µg/mL)	200 (≈ 93.7 µg/mL)	25 (≈ 11.7 µg/mL)	50 (≈ 23.4 µg/mL)	5.89		O=C(O)c1cc(I)ccc1/N=C/c1nc(-c2ccc(Cl)cc2)oc1O
12.5 (≈ 5.89 µg/mL)	25 (≈ 11.8 µg/mL)	50 (≈ 23.6 µg/mL)	25 (≈ 11.8 µg/mL)	4.82		O=C(O)c1cc(Br)ccc1/N=C/c1nc(-c2cccc(OC(F)(F)F)c2)oc1O
200 (≈ 90.3 µg/mL)	> 200	> 200	> 200	6.89		CC(=O)Nc1ccc(/N=C/c2nc(-c3ccc(C(F)(F)F)c(F)c3)oc2O)c(C(=O)O)c1
100 (≈ 42.2 µg/mL)	> 200	100 (≈ 42.2 µg/mL)	200 (≈ 84.3 µg/mL)	5.47		O=C(O)c1cc(Br)ccc1/N=C/c1nc(-c2ccc(Cl)cc2)oc1O
25 (≈ 10.2 µg/mL)	25 (≈ 10.2 µg/mL)	200 (≈ 81.3 µg/mL)	100 (≈ 40.6 µg/mL)		5.36	Cc1ccc(/N=C/c2nc(-c3cccc(OC(F)(F)F)c3)oc2O)c(C(=O)O)c1
	> 200	> 200		< 4.70		COc1ccc(-c2nc(/C=N/c3ccc(F)cc3C(=O)O)c(O)o2)cc1
	> 200	> 200		< 4.70		O=C(O)c1cc(Br)c(Cl)cc1/N=C/c1nc(-c2ccc(Cl)cc2)oc1O
100 (≈ 39 µg/mL)	100 (≈ 39 µg/mL)	> 200	100 (≈ 39 µg/mL)	6.08		Cc1ccc(/N=C/c2nc(-c3ccc(C(F)(F)F)cc3)oc2O)c(C(=O)O)c1
				< 4.70		O=C(O)c1ccccc1/N=C/c1nc(-c2ccccc2)oc1O
12.5 (≈ 5.36 µg/mL)	50 (≈ 21.4 µg/mL)	50 (≈ 21.4 µg/mL)	50 (≈ 21.4 µg/mL)	5.96		O=C(O)c1cc(Cl)ccc1/N=C/c1nc(-c2ccc(C(F)(F)F)c(F)c2)oc1O
25 (≈ 10.2 µg/mL)	25 (≈ 10.2 µg/mL)	100 (≈ 40.8 µg/mL)	100 (≈ 40.8 µg/mL)	6.57		Cc1ccc(/N=C/c2nc(-c3ccc(C(F)(F)F)c(F)c3)oc2O)c(C(=O)O)c1
> 200	> 200	> 200	> 200	4.82		O=C(O)c1ccccc1/N=C/c1nc(-c2ccc(Cl)cc2)oc1O
12.5 (≈ 5.91 µg/mL)	50 (≈ 23.7 µg/mL)	25 (≈ 11.8 µg/mL)	25 (≈ 11.8 µg/mL)	5.82		O=C(O)c1cc(Br)ccc1/N=C/c1nc(-c2ccc(C(F)(F)F)c(F)c2)oc1O
